Sampled rows, rich in hits. Any-hit rate of the full collection: about 2.5%.
HTR2A ag = activates the mouse 5-HT2A serotonin receptor | AID 624169 | activation, % at 7.6 µM | 360,000 compounds, 0.66% hits | CHO-K1 mHTR2A beta-arrestin complementation, luminescence; percent of 30 µM serotonin response;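 active means activation above a run cutoff, the mean activation of all tested compounds plus 3 SD, cut at about 14% in these data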
Target sequence (P35363 whole entry, looked up): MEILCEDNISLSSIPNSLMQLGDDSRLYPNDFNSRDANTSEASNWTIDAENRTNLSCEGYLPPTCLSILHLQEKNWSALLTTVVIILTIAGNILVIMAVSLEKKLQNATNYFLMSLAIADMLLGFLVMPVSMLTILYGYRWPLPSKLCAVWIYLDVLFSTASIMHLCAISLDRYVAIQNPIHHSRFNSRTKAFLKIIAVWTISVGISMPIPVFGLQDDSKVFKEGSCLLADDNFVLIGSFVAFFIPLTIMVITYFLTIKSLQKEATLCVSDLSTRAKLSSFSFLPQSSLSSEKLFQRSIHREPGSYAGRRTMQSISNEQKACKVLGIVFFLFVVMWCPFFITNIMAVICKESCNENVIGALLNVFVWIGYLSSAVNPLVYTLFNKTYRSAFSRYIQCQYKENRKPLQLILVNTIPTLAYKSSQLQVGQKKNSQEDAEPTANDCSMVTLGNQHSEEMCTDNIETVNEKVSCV
dFosB act = activators of mouse delta FosB homodimer; P13346; purified delta FosB, TAMRA-CDK5 oligo fluorescence polarization; percent of positive-control signal above neutral wells; activation, % at 25 µM; 340,000 compounds, 0.99% hits; AID 493131;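 active means mean activation above about 17%, with every replicate also reaching it, limit read from the data, passing the limit was not always enough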
IMP-1 inh-1 = blocks Pseudomonas aeruginosa IMP-1 metallo-beta-lactamase | 290,000 compounds, 0.45% hits | AID 1556 | purified IMP-1, nitrocefin hydrolysis, epi-absorbance fluorescence | inhibition, % at 5.6 µM;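 active means inhibition above the mean plus 3 SD of all compounds in the same screening run, cut at about 4.5% in these data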
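System: purified IMP-1 / Input: IMP-1 dispensed at 0.2 nM / Medium: 50 mM HEPES pH 7.1, 50 µM ZnSO4, 0.05% Brij 35 / Timing: 15 min enzyme–compound preincubation, then 25 min nitrocefin reaction, 25 °C / Technique: plate fluorescence quenching by hydrolysis product, ex 480/em 530 nm / Repeats: singlicate testing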
VIM-2 inhibitor = blocks Pseudomonas aeruginosa VIM-2 metallo-beta-lactamase. inhibition, % at 5.6 µM. 290,000 compounds, 0.89% hits. AID 1527. purified VIM-2, nitrocefin hydrolysis, epi-absorbance fluorescence;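 active means inhibition above the mean of all tested compounds plus 3 SD, cutoff set per screening run, cut at about 7.5% in these data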;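 further: red hydrolysis product quenches plate fluorescence so inhibitors raise well fluorescence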
IMP-1 inh-2 = blocks IMP-1 metallo-beta-lactamase in VIM-2 selectivity screen; shares compounds with VIM-2 inhibitor; purified IMP-1, nitrocefin hydrolysis, epi-absorbance fluorescence; inhibition, % at 5.6 µM; 1,300 tested, under 10 active; AID 1856; call rule not given here
VIM-2 FRET ctr = counter-screen for VIM-2 inhibitors: epi-absorbance artifacts via FRET; shares compounds with VIM-2 inhibitor; inhibition, % at 5.6 µM; AID 1857; purified VIM-2, CCF2 FRET substrate hydrolysis; 1,300 compounds, 23% hits;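 active means inhibition above the mean of all tested compounds plus 3 SD, cut at about 19% in these data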
TEM-1 inh = blocks E. coli TEM-1 beta-lactamase in VIM-2 selectivity screen. shares compounds with VIM-2 inhibitor. Purified TEM-1, nitrocefin hydrolysis, epi-absorbance fluorescence. inhibition, % at 5.6 µM. 1,300 compounds, 3% hits;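 active means inhibition above that campaign's mean inhibition plus 3 SD, cut at about 0.46% in these data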
VIM-2 inh conf = confirmation of P. aeruginosa VIM-2 metallo-beta-lactamase inhibitors; shares compounds with VIM-2 inhibitor; inhibition, % at 5.6 µM; purified VIM-2, nitrocefin hydrolysis, epi-absorbance; 1,300 compounds, 96% hits;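 active means inhibition of the VIM-2 beta-lactamase enzyme above about 11% from the earlier first-round screen, limit read from the data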
Each line names hits and unclear results; the compound was inactive in the other large screens (follow-up assays come after a bar, where shown).

COc1cc2c(cc1OC)-c1c(OC)c(OC)c(OC)c3ccnc(c13)C2=O	VIM-2 inhibitor 9.4 (no result: HTR2A ag, dFosB act)
CN1CCN(c2ccc(N)c(N3CCN(C)CC3)c2)CC1	dFosB act 56
CC[C@H](C)C1OC(=O)[C@@H](C)[C@@H](CC)NC(=O)[C@H](C)N(C)C(=O)C(C)(C)C(=O)C(C)NC(=O)[C@H](Cc2ccc(OC)cc2)N(C)C(=O)[C@H](C(C)C)N(C)C(=O)CNC(=O)[C@H](CC(C)C)N(C)C(=O)CNC1=O (stereo partly drawn)	HTR2A ag 21 (no result: dFosB act, IMP-1 inh-1, VIM-2 inhibitor)
CCOC(=O)[C@]12Cc3cc(Cl)ccc3[C@H]1N(C1CCCCC1)C(=O)c1ccccc12	none (no result: dFosB act, IMP-1 inh-1, VIM-2 inhibitor)
O=C(O)c1ccccc1-c1ccc(C=C2C(=O)N(c3ccccc3)C(=S)N(c3ccccc3)C2=O)o1	IMP-1 inh-1 14
COc1cc(CC2(CCc3ccncc3)C(=O)NC(=O)NC2=O)cc(OC)c1OC	none
CCN1C(=O)NC(=O)/C(=C\c2cn(CC(=O)N3CCCCC3)c3ccccc23)C1=O	VIM-2 inhibitor 11
O=c1c(C=NCCN2CCNCC2)c(O)n(C2CCCCC2)c(=O)n1C1CCCCC1	dFosB act 41
O=c1[nH]c2ccccc2n1C1CCN(Cc2ccc(-c3[nH]c4cc5ncnc5cc4nc3-c3ccccc3)cc2)CC1	none (no result: dFosB act, IMP-1 inh-1, VIM-2 inhibitor)
CC(=NCCCn1ccnc1)c1c(O)n(C)c(=O)n(C)c1=O	VIM-2 inhibitor 66
Cc1ccc(OC(=O)N(C)C[C@@H]2OCc3cnnn3CCCC(=O)N([C@@H](C)CO)C[C@@H]2C)cc1	none (no result: dFosB act, IMP-1 inh-1, VIM-2 inhibitor)
O=c1c(C=NCc2cccs2)c(O)n(C2CCCCC2)c(=O)n1C1CCCCC1	none
CCCCn1c(N)c(C(=O)NCCN2CCOCC2)c2nc3ccccc3nc21	none
O=C1c2cccc(N3CCNCC3)c2C2CCCCN12 (stereo not drawn)	none (no result: dFosB act, IMP-1 inh-1, VIM-2 inhibitor)
C=C1C(=O)OC2CCN3CC=C(COC(=O)C(C)(O)C4(CO4)C1C)C23 (stereo not drawn)	none (no result: dFosB act, IMP-1 inh-1, VIM-2 inhibitor)
CS(=O)(=O)Nc1ccc(Cc2noc(-c3ccc4[nH]cc(CCN)c4c3)n2)cc1	VIM-2 inhibitor 29 (no result: HTR2A ag, dFosB act)
CC(=O)OC1C(O)C2=C3C4(C)C1C(C)(C)C(=O)CC4C3(O)C(OC(C)=O)C1(CC1C)C2=O (stereo not drawn)	none (no result: dFosB act, IMP-1 inh-1, VIM-2 inhibitor)
C=CCn1c(O)c(C=Nc2ccc(N(CC)CC)cc2)c(=O)[nH]c1=O	IMP-1 inh-1 5.3
O=[N+]([O-])c1ccc(NCc2ccc(Cl)cc2)c2ccncc12	none
C=CCn1c(O)c(C=Nc2ccc(F)cc2)c(=O)[nH]c1=O	none
CCN1C(=O)NC(=O)/C(=C\c2cn(CC(=O)N3CCCC3)c3ccccc23)C1=O	none
O=C1C=C2c3ccccc3CC(C(=O)O)C2CC1 (stereo not drawn)	none (no result: dFosB act, IMP-1 inh-1, VIM-2 inhibitor)
O=[N+]([O-])c1ccc(NCc2ccccc2)c2nonc12	IMP-1 inh-1 30, VIM-2 inhibitor 23 (no result: HTR2A ag, dFosB act)
COc1ccc(CCn2c(O)c(C=Nc3ccc(NC(C)=O)cc3)c(=O)[nH]c2=O)cc1OC	dFosB act 23
C=CCn1c(O)c(C=NCCCn2ccnc2)c(=O)[nH]c1=O	VIM-2 inhibitor 23 | IMP-1 inh-2 inactive | VIM-2 FRET ctr inactive | TEM-1 inh inactive | VIM-2 inh conf 37
CCOc1ccc(N=Cc2c(O)n(CCc3ccc(OC)c(OC)c3)c(=O)[nH]c2=O)cc1	none
O=C1NC(=S)NC(=O)C1=Cc1ccc(Br)s1	IMP-1 inh-1 7.1
CN(C)CCN=Cc1c(O)n(Cc2ccc3c(c2)OCO3)c(=S)[nH]c1=O	none
O=c1[nH]c(=S)n(Cc2ccc(F)cc2)c(O)c1C=NCc1ccc2c(c1)OCO2	dFosB act 40
CCOC(=O)c1c(N)n(CCN2CCCCC2)c2nc3ccccc3nc12	VIM-2 inhibitor 7.8
COC(=O)[C@@H]1N=C(c2ccc(OC)cc2)O[C@]12C(=O)N(C)c1cccc(Cl)c12	none (no result: dFosB act, IMP-1 inh-1, VIM-2 inhibitor)

Screening data from PubChem BioAssay.
